Laboratory results from ChEMBL document CHEMBL1130118, “A novel radioiodination reagent for protein radiopharmaceuticals with L-lysine as a plasma-stable metabolizable linkage to liberate m-iodohippuric acid after lysosomal proteolysis” (J Med Chem, 1997).
“And” between values parts separate entries of the source, which are not always exact repeats. Equal values may be shown once.

How the values were obtained:
Format in all cases: ADME, organism-based
Mus musculus [1] = experiment: The biodistribution time for [131 I ]L-HML-NGA radioactivity after concomitant administration of [131 I ]L-HML-NGA and [125 I ]L-HML-IT-NGA in mice. It is expressed as percent injected dose per neck.; details: in vivo
In short: (§1)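 Six-week-old male ddY mice were given one i.v. co-injection of a 131I/125I-labelled NGA pair, each diluted to 90 µg/mL protein in 0.1 M PBS pH 6.0 and mixed 1:1, giving 9 µg of each radioiodinated NGA per mouse. Groups of five were killed at 5, 15, 30 min, 1 h and 3 h. Organs were weighed and counted in a well counter. Values are % ID per organ, blood as % ID/g, mean (SD).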

Mus musculus [2] = experiment: The biodistribution time for [131 I ]L-HML-NGA radioactivity after concomitant administration of [131 I ]L-HML-NGA and [125 I ]MIH-NGA in mice. It is expressed as percent injected dose per gram of blood tissue.; details: in vivo; in short: as §1
Mus musculus [3] = experiment: The biodistribution time for [131 I ]L-HML-NGA radioactivity after concomitant administration of [131 I ]L-HML-NGA and [125 I ]MIH-NGA in mice. It is expressed as percent injected dose per neck.; details: in vivo; in short: as §1
Mus musculus [4] = experiment: The biodistribution time for [131 I ]L-HML-NGA radioactivity after concomitant administration of [131 I ]L-HML-NGA and [125 I ]MPH-NGA in mice. It is expressed as percent injected dose per stomach.; details: in vivo; in short: as §1
Mus musculus [5] = experiment: The biodistribution time for [131 I ]L-HML-NGA radioactivity after concomitant administration of [131 I ]L-HML-NGA and [125 I ]L-HML-IT-NGA in mice. It is expressed as percent injected dose per gram of blood tissue. Values are mean(SD) of five anim; details: in vivo; in short: as §1
[6] = Cumulative radioactivity exerted by [131 I ]L-HML-NGA in the feces at 24 hour postinjection of [131 I ]L-HML-NGA and [125 I ]MIH-NGA.; details: in vivo
In short: (§2)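 Mice received one i.v. co-injection of the dual-isotope NGA mixture, 9 µg of each radioiodinated protein, and were housed in metabolic cages for 24 h. Cumulative urine and feces were collected and counted. Values are % injected dose, mean (SD) of five animals, with a Student's paired t-test between the two co-administered conjugates.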

Mus musculus [7] = experiment: The biodistribution time for [131 I ]L-HML-NGA radioactivity after concomitant administration of [131 I ]L-HML-NGA and [125 I ]L-HML-IT-NGA in mice. It is expressed as percent injected dose per stomach.; details: in vivo; in short: as §1
[8] = Cumulative radioactivity exerted by [131 I ]L-HML-NGA in the urine at 24 hour postinjection of [131 I ]L-HML-NGA and [125 I ]MPH-NGA.; details: in vivo; in short: as §2
Homo sapiens [9] = species on record: Homo sapiens; experiment: The percent protein-bound radioactivity in NGAfractions following incubation of radioiodinated [131 I ]L-HML-NGA in human serum after 24 hours
In short: (§3)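 Conjugates were diluted to 0.5 mg/mL in 0.1 M PBS pH 6.0, and 20 µL was added to 230 µL of freshly prepared human serum. Samples were incubated at 37 °C and taken at 1, 3, 6 or 24 h. Protein-bound fraction (Rf 0) was separated from small metabolites (Rf 0.6-0.9) by paper chromatography in methanol-water 4:1. Protein-bound radioactivity was divided by the initial radiochemical purity. Values are mean (SD).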

Mus musculus [10] = experiment: The biodistribution time for [131 I ]L-HML-NGA radioactivity after concomitant administration of [131 I ]L-HML-NGA and [125 I ]L-HML-IT-NGA in mice. It is expressed as percent injected dose per intestine.; details: in vivo; in short: as §1
[11] = Cumulative radioactivity exerted by [131 I ]L-HML-NGA in the feces at 24 hour postinjection of [131 I ]L-HML-NGA and [125 I ]MPH-NGA.; details: in vivo; in short: as §2
Homo sapiens [12] = species on record: Homo sapiens; experiment: The percent protein-bound radioactivity in NGAfractions following incubation of radioiodinated [131 I ]L-HML-NGA in human serum after 6 hours; details: in vivo; in short: as §3
Mus musculus [13] = experiment: The biodistribution time for [131 I ]L-HML-NGA radioactivity after concomitant administration of [131 I ]L-HML-NGA and [125 I ]D-HML-NGA in mice. It is expressed as percent injected dose per intestine.; details: in vivo; in short: as §1

Radioactivity (Mus musculus [1]): 0.07% and 0.25% and 0.21% and 0.03% | Radioactivity (Mus musculus [5]): 3.19% | Radioactivity [6]: 5.87% | Radioactivity (Mus musculus [7]): 0.17% and 0.46% and 0.3% and 0.35% | Radioactivity [8]: 84.45% | Radioactivity (Homo sapiens [9]): 97.23% | Radioactivity [11]: 3.28% | Radioactivity (Homo sapiens [12]): 98.39%
Structure (SMILES): N[C@@H](CS)C(=O)SC1CC(=O)N(CCCC[C@H](NC(=O)CNC(=O)c2cccc([131I])c2)C(=O)O)C1=O (stereo partly drawn)
Radioactivity (Mus musculus [2]): 1.22% and 2.93% and 1.48% and 0.58% and 0.43% | Radioactivity (Mus musculus [3]): 0.07% and 0.25% and 0.12% and 0.05% and 0.03% | Radioactivity (Mus musculus [4]): 0.26% and 0.57% and 0.3% and 0.29% and 0.33% | Radioactivity (Mus musculus [10]): 0.35% and 2.3% and 4.98% and 5.54% and 5.14% | Radioactivity (Mus musculus [13]): 1.77% and 4.88% and 7.76% and 9.83% and 8.6%
